{"data": "Assay results from different studies", "PBRM1 bromodomain": "Protein polybromo-1, bromodomain (PBRM1, Homo sapiens, UniProt Q86U86)", "Melanocortin receptor 3": "Melanocortin receptor 3 (Mus musculus, UniProt P33033)", "ADORA2B": "Adenosine receptor A2b (ADORA2B, Homo sapiens, UniProt P29275)"}
{"target": "Prostaglandin E2 receptor EP2 subtype (PTGER2, Homo sapiens, UniProt P43116)", "test": "cAMP, antagonist, TR-FRET", "measurement": "Kb", "value": "~0.01 µM", "Compound": "Cc1cc2ccccc2n1CCNC(=O)c1ccc(N2CCCCC2)cc1"}
{"target": "PBRM1 bromodomain", "test": "binding, SPR", "measurement": "Kd", "value": "0.83 µM", "Compound": "Cc1ncsc1-c1ccc(CNC(=O)[C@@H]2C[C@@H](O)CN2C(=O)[C@@H](NC(=O)C2(F)CC2)C(C)(C)C)c(OCCOc2ccc(CN3CCN(c4cc(-c5ccccc5O)nnc4N)CC3)cc2)c1"}
{"target": "Metabotropic glutamate receptor 8 (Grm8, Rattus norvegicus, UniProt P70579)", "test": "calcium signal, agonist", "measurement": "EC50", "value": "0.77 µM", "Compound": "N[C@@H](CCC(=O)O)C(=O)O"}
{"target": "Beta-3 adrenergic receptor (ADRB3, Homo sapiens, UniProt P13945)", "test": "cell-free assay, radioligand", "measurement": "Ki", "value": "> 10 µM", "Compound": "CCCCN1CCC(COC(=O)c2ccc(N)c(OCF)c2)CC1"}
{"target": "Melanocortin receptor 3", "test": "reporter gene, agonist", "measurement": "EC50", "value": "0.036 µM", "Compound": "CSCC[C@H](NC(=O)[C@@H](NC(=O)[C@@H](N)Cc1ccc(O)cc1)C(C)C)C(=O)NCC(=O)N[C@@H](Cc1c[nH]cn1)C(=O)N[C@@H](Cc1ccccc1)C(=O)N[C@@H](CCCNC(=N)N)C(=O)N[C@@H](Cc1c[nH]c2ccccc12)C(=O)N[C@@H](CC(=O)O)C(=O)N[C@@H](CCCNC(=N)N)C(=O)O"}
{"target": "PBRM1 bromodomain", "test": "binding, SPR", "measurement": "Kd", "value": "1.2 µM", "Compound": "Cc1ncsc1-c1ccc(CNC(=O)[C@@H]2C[C@H](O)CN2C(=O)[C@@H](NC(=O)C2(F)CC2)C(C)(C)C)c(OCCc2ccc(CN3CCN(c4cc(-c5ccccc5O)nnc4N)CC3)cc2)c1"}
{"target": "Melanocortin receptor 3", "test": "reporter gene, agonist", "measurement": "EC50", "value": "> 100 µM", "Compound": "N=C(N)NCCC[C@H](N)C(=O)N[C@@H](Cc1ccccc1)C(=O)NCC(=O)O"}
{"target": "ADORA2B", "test": "ligand displacement, radioligand", "conditions": "cell membranes", "measurement": "Ki", "value": "> 10 µM", "Compound": "C#CCN1CCCn2c1nc1c2c(=O)n(C)c(=O)n1C"}
{"target": "B-cell lymphoma 6 protein (BCL6, Homo sapiens, UniProt P41182, C67R/C84N/C8Q)", "test": "binding, ITC", "measurement": "Kd", "value": "> 1000 µM", "Compound": "CNC(=O)COc1cc2cc(Nc3nc(N4CCC(C(=O)NCCCCCCCNC(=O)C[C@@H]5N=C(c6ccc(Cl)cc6)c6c(sc(C)c6C)-n6c(C)nnc65)CC4)ncc3Cl)cc(OC)c2n(C)c1=O"}
{"target": "ADORA2B", "test": "GTPγS binding, agonist", "conditions": "cell membranes", "measurement": "EC50", "value": "17.4 µM", "Compound": "CCNC(=O)[C@H]1O[C@@H](n2cnc3c(N)nc(NN=CC4CCC=CO4)nc32)[C@H](O)[C@@H]1O (stereo partly shown)"}
{"target": "Melanocortin receptor 3", "test": "reporter gene, agonist", "measurement": "EC50", "value": "6.6 µM", "Compound": "N=C(N)NCCC[C@H](NC(=O)[C@H](CC(=O)O)NC(=O)[C@H](Cc1c[nH]c2ccccc12)NC(=O)[C@H](CCCNC(=N)N)NC(=O)[C@H](Cc1ccccc1)NC(=O)[C@@H](N)Cc1c[nH]cn1)C(=O)N[C@@H](Cc1ccccc1)C(=O)O"}
{"target": "ADORA2B", "test": "ligand displacement, radioligand", "conditions": "cell membranes", "measurement": "Ki", "value": "> 10 µM", "Compound": "CC(C)CC(C)N1CCCn2c1nc1c2c(=O)n(C)c(=O)n1C (stereo not shown)"}
{"target": "Muscleblind-like protein 1 (Homo sapiens, UniProt Q9NR56)", "test": "binding", "conditions": "lysate", "measurement": "Kd", "value": "0.023 µM", "Compound": "Cc1cc2nc3c(=O)[nH]c(=O)nc-3n(C[C@H](O)[C@H](O)[C@H](O)COP(=O)(O)OP(=O)(O)OC[C@H]3O[C@@H](n4cnc5c(N)ncnc54)[C@H](O)[C@@H]3O)c2cc1C"}
{"target": "Bromodomain-containing protein 2, BD1 (BRD2, Homo sapiens, UniProt P25440)", "test": "binding, ITC", "measurement": "Kd", "value": "0.111 µM", "Compound": "CC(=O)N[C@H](C(=O)N1C[C@H](O)C[C@H]1C(=O)NCc1ccc(-c2scnc2C)cc1)C(C)(C)SCCCCCCNC(=O)C[C@@H]1N=C(c2ccc(Cl)cc2)c2c(sc(C)c2C)-n2c(C)nnc21"}
{"target": "ADORA2B", "test": "ligand displacement, radioligand", "conditions": "cell membranes", "measurement": "Ki", "value": "> 10 µM", "Compound": "CN1CCCn2c1nc1c2c(=O)n(C)c(=O)n1C"}
{"target": "Melanocortin receptor 3", "test": "reporter gene, agonist", "measurement": "EC50", "value": "20.4 µM", "Compound": "N=C(N)NCCC[C@H](NC(=O)[C@H](CC(=O)O)NC(=O)[C@H](Cc1c[nH]c2ccccc12)NC(=O)[C@H](CCCNC(=N)N)NC(=O)[C@@H](N)Cc1ccccc1)C(=O)N[C@@H](Cc1ccccc1)C(=O)O"}
{"target": "Toll-like receptor 7 (TLR7, Homo sapiens, UniProt Q9NYK1)", "test": "reporter gene, agonist", "measurement": "EC50", "value": "127 µM", "Compound": "CCCCOc1nc(N)c2[nH]c(=O)n(CCN)c2n1"}
{"target": "ADORA2B", "test": "ligand displacement, radioligand", "conditions": "cell membranes", "measurement": "Ki", "value": "> 10 µM", "Compound": "CCC(C)N1CCCn2c1nc1c2c(=O)n(C)c(=O)n1C (stereo not shown)"}
{"target": "Tyrosine-protein kinase Tec (TEC, Homo sapiens, UniProt P42680)", "test": "binding, competition with immobilised ligand", "measurement": "Kd", "value": "0.004 µM", "Compound": "CC#CC(=O)N1CC[C@@H](n2cc(-c3ccc(Oc4c(F)cccc4F)cc3)c3c(N)n[nH]c(=O)c32)C1"}
{"target": "Bromodomain-containing protein 2, BD2 (BRD2, Homo sapiens, UniProt P25440)", "test": "cell-free assay, competition with immobilised ligand", "measurement": "Kd", "value": "0.095 µM", "Compound": "Cc1noc(C)c1-c1ccc(-c2nc3cnccn3c2NC(C)(C)C)cc1"}
{"target": "Melanocortin receptor 3", "test": "reporter gene, agonist", "measurement": "EC50", "value": "> 100 µM", "Compound": "N=C(N)NCCC[C@H](NC(=O)[C@H](CC(=O)O)NC(=O)[C@H](Cc1c[nH]c2ccccc12)NC(=O)[C@@H](N)CCCNC(=N)N)C(=O)N[C@@H](Cc1ccccc1)C(=O)NCC(=O)O"}
{"target": "ADORA2B", "test": "ligand displacement, radioligand", "conditions": "cell membranes", "measurement": "Ki", "value": "> 10 µM", "Compound": "CC(C)CN1CCCn2c1nc1c2c(=O)n(C)c(=O)n1C"}
{"target": "Melanocortin receptor 3", "test": "reporter gene, agonist", "measurement": "EC50", "value": "0.8 µM", "Compound": "CSCC[C@H](NC(=O)[C@@H](NC(=O)[C@@H](N)Cc1ccc(O)cc1)C(C)C)C(=O)NCC(=O)N[C@@H](Cc1c[nH]cn1)C(=O)N[C@@H](Cc1ccccc1)C(=O)N[C@@H](CCCNC(=N)N)C(=O)N[C@@H](Cc1c[nH]c2ccccc12)C(=O)N[C@@H](CC(=O)O)C(=O)O"}
{"target": "ADORA2B", "test": "ligand displacement, radioligand", "conditions": "cell membranes", "measurement": "Ki", "value": "> 10 µM", "Compound": "CCCCCN1CCCn2c1nc1c2c(=O)n(C)c(=O)n1C"}
{"target": "Melanocortin receptor 3", "test": "reporter gene, agonist", "measurement": "EC50", "value": "> 100 µM", "Compound": "N=C(N)NCCC[C@H](NC(=O)[C@H](CC(=O)O)NC(=O)[C@@H](N)Cc1c[nH]c2ccccc12)C(=O)N[C@@H](Cc1ccccc1)C(=O)NCC(=O)O"}
{"target": "ADORA2B", "test": "ligand displacement, radioligand", "conditions": "cell membranes", "measurement": "Ki", "value": "1.32 µM", "Compound": "CCCCN1CCCn2c1nc1c2c(=O)n(CCC)c(=O)n1CCC"}
{"target": "Melanocortin receptor 3", "test": "reporter gene, agonist", "measurement": "EC50", "value": "10.4 µM", "Compound": "CSCC[C@H](NC(=O)[C@@H](N)Cc1ccc(O)cc1)C(=O)N[C@@H](Cc1c[nH]cn1)C(=O)N[C@@H](Cc1ccccc1)C(=O)N[C@@H](CCCNC(=N)N)C(=O)N[C@@H](Cc1c[nH]c2ccccc12)C(=O)N[C@@H](Cc1ccccc1)C(=O)O"}
{"target": "Potassium channel subfamily K member 2 (KCNK2, Homo sapiens, UniProt O95069)", "test": "binding, BRET", "measurement": "Kd", "value": "> 500 µM", "Compound": "CCCCCCCCCCCCC/C=C/[C@@H](O)[C@@H](N)COP(=O)(O)O"}
